Here are results for 4 compounds from ChEMBL document CHEMBL1132157 (J Med Chem, 1999).

Structures are written as SMILES.

In experiment [1] the target is T1, 5-hydroxytryptamine receptor 1D (Homo sapiens, UniProt P28221). As to the kind of experiment: Agonist-induced [35S]- GTPgammaS binding in CHO cells stably transfected with 5-hydroxytryptamine 1D receptor. Type of experiment: cell-based. The procedure, abridged: (§1)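 Membranes from thawed CHO cells with human 5-HT1D, prepared in ice-cold 20 mM Hepes/EDTA at pH 7.4, spun at 40000g. Assay buffer: 100 mM NaCl, 10 mM MgCl2, 0.1% ascorbate, 10 μM pargyline. GDP 100 μM plus drug, 20 min at 30 °C, then ice 15 min. Then 100 pM [35S]GTPγS, 30 min at 30 °C, filtration. Emax is taken as % of maximal 5-HT response; duplicates, 2–5 occasions.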
T1 sequence (P28221 whole entry): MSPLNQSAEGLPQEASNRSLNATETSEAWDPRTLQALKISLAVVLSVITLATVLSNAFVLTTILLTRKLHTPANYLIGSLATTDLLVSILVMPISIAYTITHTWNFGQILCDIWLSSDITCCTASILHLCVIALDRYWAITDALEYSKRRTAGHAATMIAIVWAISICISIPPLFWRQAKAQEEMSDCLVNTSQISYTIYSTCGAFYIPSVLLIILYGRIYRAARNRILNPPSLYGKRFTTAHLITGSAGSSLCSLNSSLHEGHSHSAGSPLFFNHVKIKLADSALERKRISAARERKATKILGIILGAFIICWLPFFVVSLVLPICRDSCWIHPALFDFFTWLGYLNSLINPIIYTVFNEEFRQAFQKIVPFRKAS

The target in experiment [2] is T1, 5-hydroxytryptamine receptor 1D. As to the kind of experiment: Maximum stimulation of [35S]GTP-gamma-S, binding in CHO cells expressing human 5-HT-1d relative to 5-HT. Type of experiment: functional, cell-based. The procedure, abridged:
as §1

Experiment [3] shares this target. The experiment is described as follows: Binding affinity at human cloned 5-hydroxytryptamine 1D receptor stably expressed in CHO cells by [3H]5-HT displacement. In kind it is cell-based. The procedure, abridged: (§2)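 Membranes from thawed CHO cells with human 5-HT1B or 5-HT1D, washed in 50 mM Tris-HCl pH 7.7, preincubated 10 min at 37 °C to remove endogenous 5-HT. Buffer holds 0.1% ascorbate, 10 μM pargyline and 4 mM CaCl2. Uses 2.0 nM [3H]5-HT, 30 min at 37 °C; 10 μM 5-HT defines nonspecific binding. Filtration; IC50 by nonlinear regression; duplicates, 2–5 occasions.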

A short description of experiment [4]: Ratio of IC50 for human 5-HT1B to human 5-HT1D receptors.
Experiment [5] deals with T2, 5-hydroxytryptamine receptor 1B (Homo sapiens, UniProt P28222). The experiment is described as follows: Binding affinity at cloned human 5-hydroxytryptamine 1B receptor stably expressed in CHO cells by [3H]5-HT displacement. In kind it is cell-based.
T2 sequence (P28222 whole entry): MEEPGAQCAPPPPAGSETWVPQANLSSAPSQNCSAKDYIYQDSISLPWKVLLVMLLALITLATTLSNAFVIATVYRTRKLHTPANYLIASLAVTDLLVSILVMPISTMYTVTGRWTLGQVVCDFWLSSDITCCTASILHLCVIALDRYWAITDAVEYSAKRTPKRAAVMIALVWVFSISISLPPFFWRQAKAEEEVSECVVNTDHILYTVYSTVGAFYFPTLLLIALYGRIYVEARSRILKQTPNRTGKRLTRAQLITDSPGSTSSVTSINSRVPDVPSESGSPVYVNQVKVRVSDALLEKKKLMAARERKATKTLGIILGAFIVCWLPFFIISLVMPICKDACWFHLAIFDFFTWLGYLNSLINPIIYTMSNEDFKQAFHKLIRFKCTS
In experiment [6] the target is T3, 5-hydroxytryptamine receptor 1F (Homo sapiens, UniProt P30939).
T3 sequence (P30939 whole entry): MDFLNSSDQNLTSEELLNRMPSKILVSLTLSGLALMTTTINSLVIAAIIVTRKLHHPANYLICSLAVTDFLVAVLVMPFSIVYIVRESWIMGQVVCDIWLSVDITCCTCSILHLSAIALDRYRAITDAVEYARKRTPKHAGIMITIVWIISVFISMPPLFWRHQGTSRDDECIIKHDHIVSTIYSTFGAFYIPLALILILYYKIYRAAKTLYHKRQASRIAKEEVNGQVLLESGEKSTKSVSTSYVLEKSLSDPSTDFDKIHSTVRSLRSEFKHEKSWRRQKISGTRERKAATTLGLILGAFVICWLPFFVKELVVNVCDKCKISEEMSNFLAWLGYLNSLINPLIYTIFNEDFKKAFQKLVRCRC
As to the kind of experiment: Compound was tested for the displacement of [3H]5-HT binding to cloned human 5-hydroxytryptamine 1F receptor stably expressed in CHO cells. In kind it is cell-based.

Experiment [7] addresses 5-hydroxytryptamine receptor 5A (Homo sapiens, UniProt P47898). The experiment is described as follows: Compound was tested for the displacement of [3H]5-HT binding to cloned human 5-hydroxytryptamine 5A receptor stably expressed in CHO cells. Type of experiment: cell-based.
Experiment [8] concerns the target 5-hydroxytryptamine receptor 6 (Rattus norvegicus, UniProt P31388). The experiment is described as follows: Compound was tested for the displacement of [3H]5-HT binding to cloned rat 5-hydroxytryptamine 6 receptor stably expressed in CHO cells. Type of experiment: cell-based.
Experiment [9] concerns the target 5-hydroxytryptamine receptor 2A (Homo sapiens, UniProt P28223). The experiment is described as follows: Compound was tested for the displacement of [3H]5-HT binding to cloned human 5-hydroxytryptamine 2A receptor stably expressed in CHO cells. In kind it is cell-based.
In experiment [10] the target is T4, 5-hydroxytryptamine receptor 1A (Homo sapiens, UniProt P08908).
T4 sequence (P08908 whole entry): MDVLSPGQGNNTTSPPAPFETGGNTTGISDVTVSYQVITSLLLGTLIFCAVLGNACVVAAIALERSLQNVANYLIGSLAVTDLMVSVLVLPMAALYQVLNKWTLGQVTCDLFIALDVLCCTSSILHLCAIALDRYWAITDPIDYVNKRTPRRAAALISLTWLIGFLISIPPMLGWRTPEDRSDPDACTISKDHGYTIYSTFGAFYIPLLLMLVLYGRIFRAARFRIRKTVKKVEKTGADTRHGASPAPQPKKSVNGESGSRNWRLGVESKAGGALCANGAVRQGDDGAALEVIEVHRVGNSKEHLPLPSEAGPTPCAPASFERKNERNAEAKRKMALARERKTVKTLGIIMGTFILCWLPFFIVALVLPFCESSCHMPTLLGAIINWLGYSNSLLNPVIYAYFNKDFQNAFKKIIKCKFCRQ
As to the kind of experiment: Compound was tested for the displacement of [3H]5-HT binding to cloned 5-hydroxytryptamine 1A receptor stably expressed in CHO cells. In kind it is cell-based.

The target of experiment [11] is 5-hydroxytryptamine receptor 1E (Homo sapiens, UniProt P28566). As to the kind of experiment: Compound was tested for the displacement of [3H]5-HT binding to cloned human 5-hydroxytryptamine 1E receptor stably expressed in CHO cells. In kind it is cell-based.
Sequence of 5-hydroxytryptamine receptor 1E (P28566 whole entry): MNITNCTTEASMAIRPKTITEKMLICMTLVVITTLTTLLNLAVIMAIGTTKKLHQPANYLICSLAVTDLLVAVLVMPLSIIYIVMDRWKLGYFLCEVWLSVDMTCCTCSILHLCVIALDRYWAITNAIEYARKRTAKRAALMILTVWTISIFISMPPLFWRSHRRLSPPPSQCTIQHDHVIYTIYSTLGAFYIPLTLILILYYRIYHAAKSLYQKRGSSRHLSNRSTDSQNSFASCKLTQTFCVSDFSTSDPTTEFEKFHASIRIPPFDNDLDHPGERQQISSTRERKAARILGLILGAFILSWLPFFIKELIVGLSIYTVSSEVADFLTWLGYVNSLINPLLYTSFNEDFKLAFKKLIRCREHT
The target in experiment [12] is T2, 5-hydroxytryptamine receptor 1B. The experiment is described as follows: Displacement of [3H]5-HT binding to cloned 5-hydroxytryptamine 1B receptor stably expressed in CHO cells. In kind it is cell-based. The procedure, abridged:
as §2

For experiment [13], the target named is 5-hydroxytryptamine receptor 7 (Rattus norvegicus, UniProt P32305). As to the kind of experiment: Compound was tested for the displacement of [3H]5-HT binding to cloned rat 5-hydroxytryptamine 7 receptor stably expressed in CHO cells. Type of experiment: cell-based.
Sequence of 5-hydroxytryptamine receptor 7 (P32305 whole entry): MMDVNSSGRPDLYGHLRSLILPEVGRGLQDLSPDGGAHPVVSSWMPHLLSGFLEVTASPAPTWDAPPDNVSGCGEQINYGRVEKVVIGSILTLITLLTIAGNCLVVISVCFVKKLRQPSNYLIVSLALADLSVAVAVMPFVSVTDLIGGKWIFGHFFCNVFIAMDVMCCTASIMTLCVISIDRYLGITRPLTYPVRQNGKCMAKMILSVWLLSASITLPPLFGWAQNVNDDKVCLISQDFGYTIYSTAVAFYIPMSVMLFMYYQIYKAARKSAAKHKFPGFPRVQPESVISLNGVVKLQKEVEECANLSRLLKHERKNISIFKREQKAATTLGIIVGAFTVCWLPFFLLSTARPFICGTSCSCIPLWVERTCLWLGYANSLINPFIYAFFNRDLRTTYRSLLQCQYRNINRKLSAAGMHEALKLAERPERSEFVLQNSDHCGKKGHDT

Sequence of 5-hydroxytryptamine receptor 5A (P47898 whole entry): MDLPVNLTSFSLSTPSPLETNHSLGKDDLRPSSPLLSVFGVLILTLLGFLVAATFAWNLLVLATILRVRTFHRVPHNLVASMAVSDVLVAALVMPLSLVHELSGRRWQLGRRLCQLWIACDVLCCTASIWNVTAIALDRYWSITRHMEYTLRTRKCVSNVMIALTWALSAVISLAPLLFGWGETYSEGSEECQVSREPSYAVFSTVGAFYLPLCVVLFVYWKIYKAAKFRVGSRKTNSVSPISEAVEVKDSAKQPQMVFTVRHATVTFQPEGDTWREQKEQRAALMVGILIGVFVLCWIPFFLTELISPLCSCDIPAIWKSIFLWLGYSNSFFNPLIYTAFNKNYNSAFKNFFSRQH
Sequence of 5-hydroxytryptamine receptor 6 (P31388 whole entry): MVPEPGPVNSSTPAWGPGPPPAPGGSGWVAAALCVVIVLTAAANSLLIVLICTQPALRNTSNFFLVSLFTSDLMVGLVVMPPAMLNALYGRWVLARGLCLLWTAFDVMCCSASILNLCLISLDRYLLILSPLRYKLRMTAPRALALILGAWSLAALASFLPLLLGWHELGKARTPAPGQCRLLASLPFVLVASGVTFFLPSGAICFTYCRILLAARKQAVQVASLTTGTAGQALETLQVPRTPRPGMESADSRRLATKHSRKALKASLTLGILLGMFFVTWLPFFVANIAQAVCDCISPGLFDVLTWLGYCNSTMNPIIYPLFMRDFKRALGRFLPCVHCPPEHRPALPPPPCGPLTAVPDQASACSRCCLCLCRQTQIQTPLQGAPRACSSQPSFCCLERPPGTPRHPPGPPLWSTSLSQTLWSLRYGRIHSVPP
Sequence of 5-hydroxytryptamine receptor 2A (P28223 whole entry): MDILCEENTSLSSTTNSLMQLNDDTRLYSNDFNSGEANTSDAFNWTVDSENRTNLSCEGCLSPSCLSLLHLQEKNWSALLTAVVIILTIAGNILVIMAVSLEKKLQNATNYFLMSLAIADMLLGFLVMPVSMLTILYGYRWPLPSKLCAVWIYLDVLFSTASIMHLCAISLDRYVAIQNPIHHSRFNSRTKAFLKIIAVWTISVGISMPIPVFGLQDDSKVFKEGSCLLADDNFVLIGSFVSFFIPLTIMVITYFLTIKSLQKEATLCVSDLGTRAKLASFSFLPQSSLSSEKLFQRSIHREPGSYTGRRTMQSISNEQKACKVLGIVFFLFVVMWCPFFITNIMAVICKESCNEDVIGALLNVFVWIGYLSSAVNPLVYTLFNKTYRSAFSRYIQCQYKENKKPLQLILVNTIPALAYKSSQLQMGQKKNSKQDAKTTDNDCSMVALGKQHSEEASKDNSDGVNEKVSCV

`CC(CO)(NC1CCN(CCCc2c[nH]c3ccc(-n4cnnc4)cc23)CC1)c1ccccc1` (stereo not given) came in with an EC50 in experiment [1] of 3.4 nM. This compound came in with an Efficacy in experiment [2] of 59%. Moreover, the IC50 in [3] is 5.2 nM; in experiment [5] it was 98 nM. Further, in experiment [4], the Selectivity stood at 19.

Turning to `C[C@@H](NC1CCN(CCCc2c[nH]c3ccc(-n4cnnc4)cc23)CC1)[C@H](O)c1ccccc1`, the midpoint of the response in [1], the EC50, lay at 15 nM. This compound gave an Efficacy in experiment [2] of 76%. Moreover, the IC50 in experiment [3] stood at 11 nM; in experiment [5], 200 nM. Moreover, the Selectivity in experiment [4] was determined as 18.

`OC[C@H](NC1CCN(CCCc2c[nH]c3ccc(-n4cnnc4)cc23)CC1)c1ccc(F)cc1`: a half-maximal effect in experiment [1] (EC50) was put at 0.8 nM. Further, the IC50 was greater than 10000 nM in experiment [6]; greater than 10000 nM in [7]; greater than 10000 nM in experiment [8]; 1100 nM in experiment [9]; 66 nM in [10]; greater than 10000 nM in experiment [11]. In addition, the values for the IC50 in experiment [12] and in [13] were 150 nM and 540 nM, respectively. The Selectivity in experiment [4] amounted to 170.

In the case of `C[C@@H](NC1CCN(CCCc2c[nH]c3ccc(-n4cnnc4)cc23)CC1)C(=O)Nc1ccccc1`, a half-maximal response in experiment [1] (EC50) required 15 nM. In [2], this compound displayed an Efficacy of 61%. The IC50 in experiment [3] was 7.6 nM; in experiment [5], 85 nM. The Selectivity in [4] came to 11.
